# Screening results as filed in PubChem.
# Sampled rows, rich in hits. Any-hit rate of the full collection: about 4.6%.
# TAAR1 antagonist – antagonists of human TAAR1 | 360,000 tested, 1.5% active | inhibition, % at 3 µM | Q96RJ0 | CHO RD-HGA16 TAAR1, Fluo-8 calcium fluorescence, antagonist;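 active means inhibition above a per-plate cutoff, the mean inhibition of test compounds on that plate plus 3 SD, cut at about 49% in these data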;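 further: 0% = DMSO plus EC80 beta-PEA response and 100% = DMSO alone without agonist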
#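 Assay system: CHO-derived RD-HGA16 cells stably expressing human TAAR1 plus Gα16. Timing: 140 s kinetic read after compound, 140 s after agonist. Technique: kinetic Fluo-8 calcium fluorescence measurement. Measure: % inhibition of agonist calcium response.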
# OX1R antag-1 – OX1R (human) antagonism | inhibition, % at 6.6 µM | OX1R-expressing cells, FRET antagonist read-out | 330,000 tested, 1.8% active | AID 485270; in the data active means inhibition mostly above about 38%, no sharp cut-off; inactive means mostly below about 40%;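 further: 0% = agonist challenge alone and 100% = reference antagonist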
# Target sequence (O43613 whole entry, looked up): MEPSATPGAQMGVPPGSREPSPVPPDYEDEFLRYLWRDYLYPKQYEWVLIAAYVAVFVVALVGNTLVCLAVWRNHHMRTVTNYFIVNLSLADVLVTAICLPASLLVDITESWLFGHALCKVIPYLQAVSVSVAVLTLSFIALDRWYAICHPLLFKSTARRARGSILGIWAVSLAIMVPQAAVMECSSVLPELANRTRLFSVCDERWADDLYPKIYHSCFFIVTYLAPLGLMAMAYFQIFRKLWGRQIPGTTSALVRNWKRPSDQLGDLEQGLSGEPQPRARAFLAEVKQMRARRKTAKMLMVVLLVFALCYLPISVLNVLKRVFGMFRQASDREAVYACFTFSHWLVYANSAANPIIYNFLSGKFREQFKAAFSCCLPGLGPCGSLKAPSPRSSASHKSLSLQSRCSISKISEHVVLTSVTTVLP
# CHO parental Ca – counter-screen: ATP calcium response change in parental CHO cells; parental CHO-K1, ATP-induced calcium, Fluo-8 fluorescence; 330,000 tested, 0.63% active; inhibition, % at 5.6 µM; AID 463079;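 active means inhibition above that plate's mean sample inhibition plus 3 SD, cut at about 26% in these data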;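 further: 0% = ATP-challenged DMSO wells and 100% = DMSO wells without ATP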
#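 Material: parental CHO cells / Compound: single nominal dose of 5.6 µM per compound / Signal: Fluo-8 fluorescence / Replicates: singlicate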
# OX1R antag-2 – human HCRTR1 antagonism | inhibition, % at 5 µM | AID 434989 | O43613 | CHO/OX1R cells, Fluo-8 calcium fluorescence, orexin A | 330,000 tested, 0.43% active;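 active means inhibition above its plate's threshold, mean inhibition of all tested compounds on the plate plus 3 SD, cut at about 37% in these data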;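 further: 0% = orexin A challenge wells and 100% = SB-334867-A antagonist wells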
# GPR7 antag – blocks human GPR7 receptor signaling; P48145; GPR7-expressing cells, fluorescence antagonist assay; inhibition, % at 4.4 µM; 290,000 tested, 1.1% active; AID 1861; in the data active means inhibition above about 16%, passing the limit was not always enough;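 further: cells stimulated with the agonist NPW; 0% = agonist with vehicle and 100% = vehicle without agonist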
# TAAR1 agonist – agonists of human TAAR1; CHO RD-HGA16 TAAR1, Fluo-8 calcium fluorescence; vehicle wells 0%, saturating PEA agonist 100%; 360,000 tested, 0.99% active; AID 624467; activation, % at 3 µM;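 active means activation above the mean activation of all test compounds in the run plus 3 SD, cut at about 38% in these data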
#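 System: CHO RD-HGA16 cells carrying human TAAR1 plus Gα16; Incubation: 17-24 h seeding, 75 min 37 °C dye, 30 min RT; Measured by: Fluo-8 fluorescence, 5 s baseline then 140 s kinetic read; Control set: DMSO and PEA EC100; Replication: single well for each compound.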
# TAAR1 nonsel count – nonselective antagonism, TAAR1 counter-screen; 2,400 tested, 77% active; inhibition, % at 3 µM; counterscreen cell line, calcium fluorescence, antagonist mode; shares compounds with TAAR1 antagonist; in the data active means inhibition above about 22%;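 further: CHO-Ga16 host cells stimulated with ATP at an EC80 level; 0% = agonist EC80 plus vehicle and 100% = vehicle without agonist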
# TAAR1 antag conf – human TAAR1 antagonism, confirmed; shares compounds with TAAR1 antagonist; TAAR1-expressing cells, fluorescence antagonist read-out; inhibition, % at 3 µM; 2,400 tested, 40% active; in the data active means inhibition above about 49%;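 further: CHO-Ga16 host cells challenged with agonist PEA near its EC80; 0% = agonist at EC80 plus vehicle and 100% = vehicle with no agonist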
# Ga16 ag counter – counter-screen for TAAR1 antagonists: nonselective Ga16 agonists; shares compounds with TAAR1 antagonist; Ga16-expressing cells, calcium fluorescence, agonist counterscreen; activation, % at 3 µM; 2,400 tested, 18% active; AID 651953; in the data active means activation above about 12%;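 further: 0% = vehicle wells and 100% = saturating stimulus response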
# TAAR1 ag counter – counter-screen for human TAAR1 antagonists: TAAR1 agonists; activation, % at 3 µM; 2,400 tested, 2% active; shares compounds with TAAR1 antagonist; hTAAR1 cell line, fluorescence activation, agonist mode; AID 651955; in the data active means activation above about 37%;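 further: CHO cells stably expressing TAAR1 with calcium dye readout; 0% = DMSO vehicle and 100% = full agonist response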
# * hit, by the source's call; . = no result given.
SMILES,TAAR1 antagonist,OX1R antag-1,CHO parental Ca,OX1R antag-2,GPR7 antag,TAAR1 agonist,TAAR1 nonsel count,TAAR1 antag conf,Ga16 ag counter,TAAR1 ag counter
CCO[C@@H]1OC(C(=O)N2CCN(Cc3ccccc3)CC2)=C[C@H](c2csc3ccccc23)[C@H]1CCCO,52*,22,-2,-27,-15,9,23*,25,5,1
Cc1ccc(NC2=C(Cl)C(=O)OC2OC(=O)c2ccccc2)c(C)c1 (configuration not stated),12,12,-1,-3,-2,3,.,.,.,.
COc1ccc(CNC(=O)Cc2csc(NC(=O)Nc3ccccc3OC)n2)cc1,56*,8,-15,1,.,15,21,36,6,3
Cc1ccc(C(=O)c2cnc3ccccc3c2-c2ccccc2)cc1,37,26,-19,-2,9,11,.,.,.,.
CNC(=O)c1cccc(NC(=O)c2ccccc2OCc2ccccc2)c1,54*,18,-10,16,-9,22,21,37,6,16
CSCCC(NS(=O)(=O)c1ccc2c(c1)OCCO2)C(=O)N(C)Cc1ccc(F)cc1 (configuration not stated),76*,22,-12,-7,.,15,31*,63*,13*,12
COc1ccc(C(=O)C[n+]2cccc3cc(OC)ccc32)cc1,18,14,3,-7,-3,1,.,.,.,.
Cc1ccc(C(=O)N[C@H](C(=O)OCc2cc(=O)n3c(n2)sc2ccccc23)C(C)C)cc1,38,21,-40,-17,-13,4,.,.,.,.
CC1(C(=O)NS(=O)(=O)c2cccs2)CCN1C(=O)C1(c2ccccc2)CCCC1 (configuration not stated),12,.,.,.,.,11,.,.,.,.
O=C(NC1CC1)C1=C[C@H](c2csc3ccccc23)C[C@H](OCc2ccc(CO)cc2)O1,58*,12,-17,-24,.,34,26*,44,16*,23
COc1ccc(NC(=O)c2cc(C3CCCCN3C(=O)c3cc(C(C)(C)C)nn3C)on2)c(C)c1 (configuration not stated),-19,.,.,.,.,1,.,.,.,.
CCOc1ccccc1N1CC(O)=C(c2nc3ccccc3s2)C1=N,66*,11,-9,20,14,23,26*,41,12*,10
Oc1ccc(-c2csc(NCc3ccco3)n2)cc1,104*,21,-13,-19,-9,-2,-3,-2,0,-4
COc1ccc(NC(=O)COC(=O)c2c(C)noc2C)cc1Cl,-16,.,.,.,.,2,.,.,.,.
O=C(Nc1ccc(Cn2cccn2)cc1)c1ccc(COc2ccccc2Br)cc1,88*,44,-10,-2,-6,6,37*,66*,7,7
COc1ccc(C(=O)NNC(=O)c2ccc3ccccc3n2)cc1,-9,8,-12,-10,.,5,.,.,.,.
O=C(/C=C/c1c(Cl)cccc1Cl)n1cccn1,-7,10,-4,6,-16,13,.,.,.,.
COc1ccc(C(=O)N/N=C/c2ccc(OC)c(OS(=O)(=O)c3ccccc3)c2)cc1,71*,9,-14,-33,-3,4,19,33,5,0
Cc1cc(C)n(-c2nc(Nc3ccccc3C(F)(F)F)nc(-n3nc(C)cc3C)n2)n1,92*,60,42*,62*,1,37,42*,70*,13*,17
